Reference: ChEMBL document CHEMBL1156724, “Synthesis of triazole-oxazolidinones via a one-pot reaction and evaluation of their antimicrobial activity” (2008)
Values after ≈ are worked out from the molar mass of the structure shown. Active and inactive are the calls of the source. The calls are words filed in the database; no cut-off is given here.

Tests used:
Assay type in all cases: functional
[1] = test system: Mycolicibacterium smegmatis; test: Antibacterial activity against Mycobacterium smegmatis ATCC 14468 assessed as zone of inhibition diameter at 1 mg/mL after 48 hrs by Kirby-Bauer disk diffusion assay; settings: ATCC 14468, 48 h, read-out: IZ
Method in brief: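 Kirby–Bauer disk diffusion on Middlebrook 7H10 agar with 0.5% glycerol and OADC. Inoculum grown in 7H9 with 0.2% glycerol and ADC about 24 h at 37 °C, 180 rpm. 10 µL of 1 mg/mL compound in DMSO applied to 6 mm disks. INH (1 mg/mL in DMSO) positive control, DMSO negative control. Plates incubated 48 h at 37 °C. Inhibition zone diameter measured.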

[2] = test system: Bacillus subtilis; test: Antibacterial activity against Bacillus subtilis ATCC 6633 assessed as zone of inhibition diameter at 1 mg/mL after 24 hrs by Kirby-Bauer disk diffusion assay; settings: ATCC 6633, 24 h, read-out: IZ
Method in brief: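 Kirby–Bauer disk diffusion on nutrient agar, inoculum grown in Mueller–Hinton broth about 24 h at 37 °C, 180 rpm. 10 µL of 1 mg/mL compound in DMSO applied to 6 mm paper disks. Vancomycin (1 mg/mL in water) positive control, DMSO negative control. Plates incubated 24 h at 37 °C. Inhibition zone diameter measured.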

[3] = test system: Enterococcus faecalis; test: Antibacterial activity against Enterococcus faecalis ATCC 29212 assessed as zone of inhibition diameter at 1 mg/mL after 24 hrs by Kirby-Bauer disk diffusion assay
Method in brief: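 Inoculum grown in Mueller–Hinton broth ~24 h at 37 °C, 180 rpm, then plated on nutrient agar. Kirby–Bauer disk method: 10 µL of 1 mg/mL solution in DMSO applied to 6 mm sterile paper disk; vancomycin (1 mg/mL in water) positive control, DMSO negative control. Plates incubated 24 h at 37 °C; inhibition zone diameter measured.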

[4] = test system: Mycolicibacterium smegmatis; test: Antibacterial activity against Mycobacterium smegmatis ATCC 14468 after 48 hrs visualized by MTT […]; settings: ATCC 14468, 48 h
[5] = test system: Bacillus subtilis; test: Antibacterial activity against Bacillus subtilis ATCC 6633 after 24 hrs visualized by MTT analyzed by broth microdilution assay; settings: ATCC 6633, 24 h
[6] = test system: Enterococcus faecalis; test: Antibacterial activity against Enterococcus faecalis ATCC 29212 after 24 hrs visualized by MTT analyzed by broth microdilution assay; settings: ATCC 29212, 24 h

SMILES | zone of inhibition at 1000 µg/mL [1] | zone of inhibition at 1000 µg/mL [2] | Activity [3] | MIC [4] | MIC [5] | MIC [6] | zone of inhibition at 1000 µg/mL ([3]; ATCC 29212, 24 h, read-out: IZ)
CC(=O)c1ccc(N2CC(Cn3cc(CCO)nn3)OC2=O)cc1 (stereo not drawn) | 15 mm | 17 mm | inactive | 16 µg/mL (≈ 48.4 µM) | > 32 µg/mL | > 32 µg/mL | 
NNC(=O)c1ccncc1 [ISONIAZID] | 17 mm |  |  | 4 µg/mL (≈ 29.2 µM) |  |  | 
CC(=O)c1ccc(N2CC(Cn3ccnn3)OC2=O)cc1 (stereo not drawn) | 25 mm | 26 mm | inactive | 1 µg/mL (≈ 3.49 µM) | 4 µg/mL (≈ 14 µM) | 16 µg/mL (≈ 55.9 µM) | 
CN[C@H](CC(C)C)C(=O)N[C@H]1C(=O)N[C@@H](CC(N)=O)C(=O)N[C@H]2C(=O)N[C@H]3C(=O)N[C@H](C(=O)N[C@H](C(=O)O)c4cc(O)cc(O)c4-c4cc3ccc4O)[C@H](O)c3ccc(c(Cl)c3)Oc3cc2cc(c3O[C@@H]2O[C@H](CO)[C@@H](O)[C@H](O)[C@H]2O[C@H]2C[C@](C)(N)[C@H](O)[C@H](C)O2)Oc2ccc(cc2Cl)[C@H]1O [VANCOMYCIN] |  | 15 mm |  |  | 0.5 µg/mL (≈ 0.345 µM) | 1 µg/mL (≈ 0.69 µM) | 14 mm
